Assay outcomes deposited in PubChem BioAssay by The Scripps Research Institute Molecular Screening Center.
Shown are actives, neighbours in structure and some others; about 1.8% of the full set was active somewhere.
NPY Y1 blocker – antagonists of human neuropeptide Y receptor Y1; P25929; HEK293-CNG Y1 cells, membrane potential fluorescence; NPY at EC95, then isoproterenol; 200,000 tested, 1% active; inhibition, % at 3.6 µM;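 active = inhibition above the campaign mean inhibition of all tested compounds plus 3 SD, cut at about 20% in these data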;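 also: 0% = DMSO wells given NPY plus isoproterenol and 100% = isoproterenol alone without NPY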
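Material: HEK293 cells with Y1 receptor plus CNG channel; times: compound incubation 1 h at room temperature, readout 45 min post-stimulation; signal: fluorescence, membrane potential probe; read-out basis: fluorescence ratio normalized to % inhibition between controls; benchmarks: full-block control isoproterenol-only wells, zero-block control NPY plus isoproterenol wells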
NPY-Y2 antag – NPY-Y2 (human) receptor antagonism; inhibition, % at 2.7 µM; NPY-Y2 expressing cells, antagonist mode; 140,000 tested, 0.99% active; P49146; in the data active = inhibition above about 17%;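 also: 0% = vehicle with agonist challenge and 100% = reference antagonist with challenge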
Target sequence (P49146 whole entry, looked up): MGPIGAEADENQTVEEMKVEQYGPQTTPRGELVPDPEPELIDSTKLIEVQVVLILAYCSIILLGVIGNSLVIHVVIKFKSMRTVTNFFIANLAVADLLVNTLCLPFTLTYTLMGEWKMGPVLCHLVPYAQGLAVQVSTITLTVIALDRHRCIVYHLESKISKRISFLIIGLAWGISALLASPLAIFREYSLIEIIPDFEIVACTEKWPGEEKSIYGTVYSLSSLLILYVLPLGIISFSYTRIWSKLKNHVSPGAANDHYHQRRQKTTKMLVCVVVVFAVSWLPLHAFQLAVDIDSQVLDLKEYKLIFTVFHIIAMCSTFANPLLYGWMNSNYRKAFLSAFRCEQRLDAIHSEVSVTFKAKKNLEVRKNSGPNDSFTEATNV
NPY2 pot ag – potentiators or agonists of human neuropeptide Y receptor Y2 | P49146 | cells expressing NPY-Y2, potentiator/agonist read-out | activation, % at 3.6 µM | 220,000 tested, 0.45% active; in the data active = activation above about 27%;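 also: cells stimulated with NPY near EC25 plus isoproterenol at EC100; 0% = vehicle plus submaximal agonist and 100% = vehicle plus saturating agonist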
NPY1 pot ag – potentiates or activates human NPY-Y1 receptor | activation, % at 3.6 µM | NPY-Y1 expressing cells, potentiator/agonist activation | 220,000 tested, 0.37% active; in the data active = activation above about 33%, passing the limit was not always enough;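 also: cells stimulated with NPY at EC10 then isoproterenol at EC100; 0% = low agonist plus stimulus and 100% = saturating agonist plus stimulus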
NPY1 antag ctr – antagonizes human NPY-Y1, counter-screen to NPY-Y2 antagonists; shares compounds with NPY-Y2 antag; cell-based NPY-Y1 antagonism counterscreen; inhibition, % at 3.6 µM; 710 tested, 19% active; AID 1256; in the data active = inhibition above about 20%;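 also: cells challenged with NPY then isoproterenol with cAMP sensed through a CNG channel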
NPY-Y2 ant conf – human NPY-Y2 antagonism, confirmation; shares compounds with NPY-Y2 antag; HEK293 NPY-Y2 CNG channel, membrane potential fluorescence; inhibition, % at 2.8 µM; 710 tested, 32% active;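 active = mean inhibition of triplicate wells above the hit cutoff set in the primary screen, cut at about 17% in these data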;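 also: 0% = DMSO with NPY challenge and 100% = BIIE0246 high control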
Numbers without * were called inactive; · = no result given.

SMILES	NPY Y1 blocker	NPY-Y2 antag	NPY2 pot ag	NPY1 pot ag	others
C/C(=N\NC(=O)CCC(=O)Nc1ccccc1)c1cccs1	-5	-3	14	4
Cc1cc(NC(=O)C2CCCCC2)n(-c2nc3ccccc3[nH]2)n1	9	17*	-14	-23	NPY1 antag ctr=22*;NPY-Y2 ant conf=13
CC(C)c1ccc(/C=C/C(=O)N2CCc3ccccc3C2)cc1	3	18*	-8	-8	NPY1 antag ctr=29*;NPY-Y2 ant conf=25*
COc1ccccc1OCc1nc(C#N)c(N2CC(C)CC(C)C2)o1 (stereo not given)	15	18*	-3	-37	NPY1 antag ctr=10;NPY-Y2 ant conf=6
N#Cc1cc2ccccc2nc1SCC(=O)Nc1ccccc1N1CCOCC1	8	17*	-1	9	NPY1 antag ctr=0;NPY-Y2 ant conf=4
CCOC(=O)C1CCCN(Cc2ccccc2C)C1 (stereo not given)	1	17*	1	9	NPY1 antag ctr=0;NPY-Y2 ant conf=0
CC(C)(C)NC(=O)C(c1ccc(F)cc1)N(Cc1ccco1)C(=O)Cn1nnc(-c2cccs2)n1 (stereo not given)	6	24*	-17	-54	NPY1 antag ctr=12;NPY-Y2 ant conf=12
CC1Cc2ccccc2N1C(=O)CN1CCC(n2nnc3cc(C(F)(F)F)ccc32)CC1 (stereo not given)	-5	1	-1	13
CC1CCCCN1C(=O)COC(=O)/C=C/c1ccc2ccccc2n1 (stereo not given)	-1	·	1	0
C/C(Cn1nnc([N+](=O)[O-])n1)=N\NC(=O)c1ccc(O)cc1O	-1	25*	-1	-3	NPY1 antag ctr=-2;NPY-Y2 ant conf=0
COc1ccc(Nc2nc(N3CCCC3)nc3ccccc23)c(OC)c1	27*	21*	-24	-49
COc1ccc(C(C)=O)cc1CSc1nc2ccccc2c(=O)n1-c1ccccc1	0	11	9	2
CC(=O)Nc1ccccc1OCC(=O)NCC(F)(F)F	2	·	-2	-9
COc1cccc(C2=Nn3c(nnc3-c3ccccc3O)SC2)c1	7	7	-12	-77
COc1ccccc1CNC(=O)CSc1ccc(C)cc1	5	28*	13	-20	NPY1 antag ctr=0;NPY-Y2 ant conf=4
Cc1nc(NC(=O)CSc2nnc(Cn3nnc4ccccc43)n2C)sc1C	9	-2	7	7
CC(=O)Oc1ccccc1N(C(C)=O)S(=O)(=O)c1cccc([N+](=O)[O-])c1	-2	·	5	4
COC(=O)CCC/C=C1/SCC(NC(=O)c2ccccc2)/C1=N/O (stereo not given)	-1	·	-3	16
Cc1cccc(/C(N)=N/OC(=O)COc2ccccc2Cl)c1	5	19*	6	-28	NPY1 antag ctr=8;NPY-Y2 ant conf=15
CNC(=O)COC(=O)c1c2c(nc3ccccc13)CCC2	·	·	-1	11
CCCCOc1ccccc1NC(=O)Cn1c(-c2nonc2N)nc2ccccc21	7	51*	-1	-7	NPY1 antag ctr=50*;NPY-Y2 ant conf=93*
Cc1noc(C)c1CSc1nc2ccccc2c(=O)n1-c1ccc(F)cc1F	18	25*	-2	-17	NPY1 antag ctr=20*;NPY-Y2 ant conf=14
COc1ccc(CCNc2ccc(N3C(=O)CC(C)C3=O)cc2[N+](=O)[O-])cc1 (stereo not given)	4	·	-16	-4
Clc1ccc(-c2cc(CSc3cccc(Cl)c3)on2)cc1	20	17*	-32	-67	NPY1 antag ctr=10;NPY-Y2 ant conf=16
CC(C)N1CCN(Cc2ccc(Sc3nncn3C)o2)CC1CCO (stereo not given)	·	·	-5	6
SMILES	NPY Y1 blocker	NPY-Y2 antag	NPY2 pot ag	NPY1 pot ag	others
CN1CC(=O)N(CC(=O)Nc2cc(Cl)cc(Cl)c2)C1=O	8	·	-7	-10
CN1CCN(CCCNC(=O)c2ccc(CSCc3cccc(Cl)c3)o2)CC1	0	2	1	-6
Cc1ccc(-c2nnc3sc(C4COc5ccccc5O4)nn23)cc1 (stereo not given)	1	18*	0	6	NPY1 antag ctr=19;NPY-Y2 ant conf=15
CN(C)CCOC(C1CCCCC1)C1CCCCC1	18	27*	-14	-34	NPY1 antag ctr=12;NPY-Y2 ant conf=16
Cc1ccc(S(=O)(=O)NC(=O)c2ccc(-c3ccc(-c4ccccc4)cc3)o2)c(C)c1	12	13	9	-24
C=C(C)CSc1nc2c(c(=O)[nH]c(=O)n2C)n1CCC(C)C	2	22*	11	-8	NPY1 antag ctr=2;NPY-Y2 ant conf=0
CCN(CC)S(=O)(=O)c1cccc(-c2n[nH]c(=S)n2/N=C/c2ccc(Br)cc2)c1	8	19*	0	-24	NPY1 antag ctr=9;NPY-Y2 ant conf=8
CCN(CC)c1ccc(C2C(C(=O)OC(C)C)C(=O)CC(C)(O)C2C(=O)OC(C)C)cc1 (stereo not given)	20	19*	10	-7	NPY1 antag ctr=6;NPY-Y2 ant conf=5
CCOC(=O)c1c(NC(=O)CSc2nc3cc(Cl)ccc3s2)sc(C(C)=O)c1C	1	0	1	11
COc1ccc(C(=O)Nc2cccc(OC(=O)c3ccc(C)c(C)c3)c2)cc1	11	17*	-15	-24	NPY1 antag ctr=23*;NPY-Y2 ant conf=23*
CC(C)NCC(O)COC1CCC(C(C)(C)C)CC1 (stereo not given)	6	·	-3	-15
COc1ccc(C(C(=O)NC2CCCC2)N(C(=O)c2ccoc2C)c2ccc(C)cc2)cc1 (stereo not given)	20	19*	-19	-17	NPY1 antag ctr=6;NPY-Y2 ant conf=4
COc1ccc(/C=C2\CCc3ccccc3C2=O)cc1Cn1nc(C)cc1C	8	18*	-10	9	NPY1 antag ctr=9;NPY-Y2 ant conf=4
Cc1cc(C(=O)OCC(=O)Nc2cc(S(=O)(=O)N(C)C)ccc2C)c(C)o1	7	·	-8	-13
Nc1ccc(S(=O)(=O)C(F)(F)F)cc1N	4	·	0	12
CS(=O)(=O)N(CC(=O)N1CCN(Cc2ccc3c(c2)OCO3)CC1)Cc1ccc(Cl)cc1	15	23*	-7	-15	NPY1 antag ctr=9;NPY-Y2 ant conf=4
Clc1ccc(-c2nnn(Cc3nc4ccccc4s3)n2)cc1	11	18*	-22	-38	NPY1 antag ctr=20;NPY-Y2 ant conf=24*
c1ccc2c(c1)oc1c(NCc3ccc4c(c3)OCO4)ncnc12	6	18*	-19	-32
COc1cc(C2NC(=O)NC(C)=C2[N+](=O)[O-])cc(OC)c1OC (stereo not given)	·	·	3	-2
Nc1nonc1-c1nc2ccccc2n1Cc1ccc(Cl)cc1	14	28*	11	7	NPY1 antag ctr=28*;NPY-Y2 ant conf=27*
O=C(NN=C1CCCCCCCCCCC1)c1cccc(S(=O)(=O)N2CCOCC2)c1	0	1	-3	19
CCCCOn1c(C)c(C(=O)OCC)c2c3no[n+]([O-])c3ccc21	5	5	-7	-16
OC12CCCCC1C(c1ccc3c(c1)OCO3)N(Cc1ccccc1F)CC2 (stereo not given)	4	18*	-7	-35	NPY1 antag ctr=17;NPY-Y2 ant conf=9
Cc1ccc(-c2[nH]nc(N)c2N=Nc2cccc(Cl)c2C)cc1	-1	-3	17	46*
COc1ccc(C(CNC(=O)c2cccc(N(C)C)c2)N2CCCC2)cc1 (stereo not given)	-3	5	5	1
c1ccc(COc2ccc(OCCCCN3CCCCC3)cc2)cc1	14	27*	-19	-21	NPY1 antag ctr=10;NPY-Y2 ant conf=39*
COc1ccc(N=c2oc3cc(O)ccc3cc2C(=O)NCC2CCCO2)c(OC)c1 (stereo not given)	30*	31*	-10	-20
O=C(CCN1CCC(c2cccs2)=N1)c1cccs1	·	·	-11	6
O=C(Nc1cccc(N=Cc2cc(Br)cc(Br)c2O)c1)c1ccco1	-1	17*	-8	-14	NPY1 antag ctr=17;NPY-Y2 ant conf=25*
